Reference: ChEMBL document CHEMBL1132230, “1-(1,2,5-Thiadiazol-4-yl)-4-azatricyclo[2.2.1.0(2,6)]heptanes as new potent muscarinic M1 agonists: structure-activity relationship for 3-aryl-2-propyn-1-yloxy and 3-aryl-2-propyn-1-ylthio derivatives” (J Med Chem, 1999)

Legend:
[1] = target: T1, Muscarinic acetylcholine receptor M2 (Homo sapiens) (UniProt P08172); experiment: Inhibition of forskolin induced c-AMP formation in CHO-M2 cells expressing human M2 receptor.; assay type: functional, cell-based
T1 sequence (whole entry): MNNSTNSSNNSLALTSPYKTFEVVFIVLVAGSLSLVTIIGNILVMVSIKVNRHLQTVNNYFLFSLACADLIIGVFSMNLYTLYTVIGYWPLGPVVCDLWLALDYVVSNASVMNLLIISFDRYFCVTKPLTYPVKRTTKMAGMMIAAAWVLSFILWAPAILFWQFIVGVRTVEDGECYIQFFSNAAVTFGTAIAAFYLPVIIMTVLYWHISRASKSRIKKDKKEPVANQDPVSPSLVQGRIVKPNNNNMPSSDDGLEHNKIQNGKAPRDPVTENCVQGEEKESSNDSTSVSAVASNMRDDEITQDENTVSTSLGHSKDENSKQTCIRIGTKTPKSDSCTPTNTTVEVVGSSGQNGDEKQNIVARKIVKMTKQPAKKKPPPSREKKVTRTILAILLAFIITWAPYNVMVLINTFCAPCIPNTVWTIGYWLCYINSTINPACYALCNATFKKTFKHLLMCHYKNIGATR
Outline: (§1)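 CHO cells transfected with human M2 receptor plasmid and cultured with atropine and methotrexate; atropine withdrawn overnight. Cells detached with PBS/1 mM EDTA, then preincubated 30 min at 0 °C in DMEM/20 mM HEPES pH 7.4 with 0.5 mM IBMX. Compound added and 10 μM forskolin (final) started a 10 min, 37 °C incubation, stopped with ice-cold ethanol. cAMP measured by radioimmunoassay.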

[2] = Ratio of EC50(CHO-M2) and EC50(A9L-M1); assay type: functional
Outline: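 Ratio of EC50 for inhibition of forskolin-stimulated cAMP in human-M2 CHO cells to EC50 for PI hydrolysis in A9L-M1 cells, both measured in this work.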

[3] = target: T2, Muscarinic acetylcholine receptor M2 (Rattus norvegicus, UniProt P10980); experiment: Inhibition of [3H]- Oxo-M binding at Muscarinic acetylcholine receptor M2 in rat brain membranes.; assay type: cell membranes
T2 sequence (P10980 whole entry): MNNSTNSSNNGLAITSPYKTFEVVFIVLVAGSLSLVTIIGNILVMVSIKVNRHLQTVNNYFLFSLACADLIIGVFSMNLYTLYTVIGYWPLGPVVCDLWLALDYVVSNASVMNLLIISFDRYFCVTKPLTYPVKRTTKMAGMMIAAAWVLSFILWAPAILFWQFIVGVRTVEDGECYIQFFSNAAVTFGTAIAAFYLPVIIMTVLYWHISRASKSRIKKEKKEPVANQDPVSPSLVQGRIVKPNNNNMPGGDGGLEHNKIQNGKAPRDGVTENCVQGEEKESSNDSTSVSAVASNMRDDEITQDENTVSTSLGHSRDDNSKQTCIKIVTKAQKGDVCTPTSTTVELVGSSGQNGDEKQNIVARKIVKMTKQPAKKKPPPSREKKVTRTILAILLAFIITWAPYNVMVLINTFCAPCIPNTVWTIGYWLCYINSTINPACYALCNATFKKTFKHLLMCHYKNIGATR
Outline: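 Rat cortex homogenized in 20 mM HEPES pH 7.4 and centrifuged at 40000g. Membranes incubated 60 min at room temperature with 1 nM (final) [³H]oxotremorine-M and compound. Separated on PEI-soaked GF/C filters and counted by scintillation. Nonspecific binding defined with 10 μM arecoline. Value reported as IC50.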

[4] = target: T3, Muscarinic acetylcholine receptor M2 (Homo sapiens, UniProt P08172); experiment: Compound was tested for its potency at M-2 receptor by inhibiting forskolin induced c-AMP formation in CHO-M2 cells human M2 receptor; assay type: functional, cell-based; outline: as §1
T3 sequence (P08172 whole entry): T1 sequence (whole entry)

[5] = target: T4, Muscarinic acetylcholine receptor M1 (Homo sapiens, UniProt P11229); experiment: Stimulation of phosphoinositol hydrolysis in the mouse fibroblast cell line A9L-M1 expressing Muscarinic acetylcholine receptor M1.; assay type: functional, cell-based
T4 sequence (P11229 whole entry): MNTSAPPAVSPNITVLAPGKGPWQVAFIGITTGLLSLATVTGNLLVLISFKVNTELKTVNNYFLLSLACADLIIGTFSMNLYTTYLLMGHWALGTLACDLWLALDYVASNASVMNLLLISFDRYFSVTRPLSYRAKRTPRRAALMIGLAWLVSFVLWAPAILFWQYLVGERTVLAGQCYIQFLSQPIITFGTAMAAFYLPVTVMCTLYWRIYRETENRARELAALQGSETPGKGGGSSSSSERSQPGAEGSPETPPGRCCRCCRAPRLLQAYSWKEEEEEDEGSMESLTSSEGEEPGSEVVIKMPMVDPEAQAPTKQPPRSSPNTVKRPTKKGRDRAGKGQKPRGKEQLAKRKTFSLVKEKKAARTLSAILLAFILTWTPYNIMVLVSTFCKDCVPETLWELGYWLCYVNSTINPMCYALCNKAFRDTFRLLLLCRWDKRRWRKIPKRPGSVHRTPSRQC

[6] = target: T1, Muscarinic acetylcholine receptor M2 (Homo sapiens); experiment: Compound was tested for its potency towards Muscarinic acetylcholine receptor M2 by inhibiting forskolin induced c-AMP formation in CHO-M2 cells expressing human Muscarinic acetylcholine receptor M2 receptor; assay type: functional, cell-based; outline: as §1
[7] = target: T1, Muscarinic acetylcholine receptor M2 (Homo sapiens); experiment: Compound was tested for its potency at Muscarinic acetylcholine receptor M2 by inhibiting forskolin induced c-AMP formation in CHO-M2 cells expressing human M2 receptor; assay type: functional, cell-based
Outline: (§2)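 Human M2 receptor plasmid transfected into CHO cells […], cultured in DMEM/10% FBS with 1 μM atropine and 1 μM methotrexate; atropine-free medium overnight before assay. Cells detached with PBS + 1 mM EDTA, washed into DMEM + 20 mM HEPES pH 7.4 + 0.5 mM IBMX, preincubated 30 min at 0 °C. Forskolin 10 μM final, 10 min at 37 °C; ethanol stop; cAMP by radioimmunoassay.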

[8] = target: T4, Muscarinic acetylcholine receptor M1; experiment: (§3) Compound was tested for its ability to stimulate phosphoinositol (PI) hydrolysis in the mouse fibroblast cell line A9L-M1 expressing Muscarinic acetylcholine receptor M1 (100 uM concentration); assay type: functional, cell-based
Outline: (§4)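 A9L mouse fibroblasts stably expressing M1, grown to confluence in DMEM/10% FCS with 1.3 μCi/mL [³H]inositol for 48 h, detached with trypsin and resuspended in HEPES/LiCl buffer (LiCl 10 mM, pH 7.4). Cells incubated 45 min at 37 °C with compound up to 100 μM. Total [³H]inositol phosphates separated by ion exchange and counted.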

[9] = target: T5, Muscarinic acetylcholine receptor M1 (Homo sapiens) (UniProt P11229); experiment: as §3; assay type: functional, cell-based; outline: as §4
T5 sequence (whole entry): T4 sequence (P11229 whole entry)

[10] = target: T3, Muscarinic acetylcholine receptor M2; experiment: Compound was tested for its potency towards Muscarinic acetylcholine receptor M2 by inhibiting forskolin induced c-AMP formation in CHO-M2 cells; assay type: functional, cell-based; outline: as §2
[11] = target: T2, Muscarinic acetylcholine receptor M2; experiment: In vitro Muscarinic acetylcholine receptor M2 binding was evaluated in rat brain membranes by using [3H]- Oxo-M; assay type: cell membranes
Outline: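 Rat cortex homogenized in 20 mM Hepes pH 7.4 and spun 10 min at 40000g; pellet resuspended and incubated with [3H]oxotremorine-M (1 nM final) plus test drug for 60 min at room temperature. Bound and free separated by vacuum filtration on PEI-presoaked GF/C filters, then scintillation counting.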

Compound	Max [1] [%]	Ratio [2]	IC50 [3] [nM]	EC50 [4] [nM]	EC50 [5] [nM]	Max [6] [%]	Max [7] [%]	EC50 [8] [nM]	Max [9] [%]	EC50 [10] [nM]	IC50 [11] [nM]
Clc1ccc(C#CCSc2nsnc2C23CN4CC2C3C4)cc1	76	1	242	80	107						
Fc1ccc(C#CCSc2nsnc2C23CN4CC2C3C4)cc1	88	18	20	83	4.5						
C[N+](C)(C)CCOC(N)=O						100					
C(#Cc1ccccc1)COc1nsnc1C12CN3CC1C2C3		11	16				99				
CN1CCC=C(c2nsnc2OCC#Cc2ccccc2)C1	115	2	14								
Clc1cc(Cl)cc(C#CCSc2nsnc2C23CN4CC2C3C4)c1	84	0.3	788	528	1810						
Clc1ccc(C#CCOc2nsnc2C23CN4CC2C3C4)cc1	102		63	1210							
Clc1cccc(C#CCSc2nsnc2C23CN4CC2C3C4)c1	96	74	49	673	9						
Fc1cccc(C#CCSc2nsnc2C23CN4CC2C3C4)c1	106	362	26	904	2.5						
Clc1cc(Cl)cc(C#CCOc2nsnc2C23CN4CC2C3C4)c1	23		1690		1200						
Fc1cccc(C#CCOc2nsnc2C23CN4CC2C3C4)c1		139	21	683				4.9	91		
Fc1cc(F)cc(C#CCSc2nsnc2C23CN4CC2C3C4)c1	79	218	28	1660	7.6						
Fc1cc(F)cc(C#CCOc2nsnc2C23CN4CC2C3C4)c1	68	133	30	2690	20.2						
Fc1cc(Cl)cc(C#CCSc2nsnc2C23CN4CC2C3C4)c1	90	17	142	763	46						
COc1cccc(C#CCO/N=C2\CN3CCC2C3)c1 (stereo not given)		4			7120	89				26700	150
CCCCCCOc1nsnc1C1=CCCN(C)C1 [XANOMELINE]						82					16
C(#Cc1ccccc1)CSc1nsnc1C12CN3CC1C2C3	106	14	27	853	61.9						
Fc1ccc(C#CCOc2nsnc2C23CN4CC2C3C4)cc1	109	11	10	791	71						
Fc1cc(Cl)cc(C#CCOc2nsnc2C23CN4CC2C3C4)c1	76	13	92	1480	110						
Clc1cccc(C#CCOc2nsnc2C23CN4CC2C3C4)c1	101	217	47	2280	10.5						
